In article PMC9292719 (Diabetes, Obesity & Metabolism, 2021):
Marks after values point to notes of the source that are not given here.

Columns and labels:
healthy subjects [1] = experiment: Safety: treatment-emergent adverse events; assay type: in vivo, human; details: single s.c. dose 0.2 U/kg; for Headache, number of subjects / Headache, percentage of subjects / Injection site erythema, number of subjects / Injection site erythema, percentage of subjects / Nasopharyngitis, number of subjects / Nasopharyngitis, percentage of subjects / Hypoglycaemia, events (one subject each): TEAE
Outline: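 In a randomized three-period crossover with washouts, each subject received a single 0.2 U/kg s.c. dose per period. Treatment-emergent adverse events were recorded per treatment and graded mild, moderate or severe. They were summarised descriptively by visit/treatment as subject counts, percentages and event numbers.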

[2] = assay type: in vivo, human
Outline: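 Healthy volunteers in a randomized crossover each received a single 0.2 U/kg s.c. dose per period. Plasma was sampled predose and from 5 to 720 min postdose. Insulin aspart, with 15N-labelled internal standard, was captured on anti-insulin antibody magnetic beads and measured by UPLC-MS/MS (range 100-8000 pg/mL). AUC ratios and CIs came from Fieller's theorem. Time endpoints were summarised descriptively by treatment.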

healthy subjects [3] = experiment: Pharmacodynamics: automated euglycaemic glucose clamp; assay type: in vivo, human; details: Ref‐InsAsp‐US vs. Ref‐InsAsp‐EU (N = 65); two-sided 90% CI; Fieller's theorem
Outline: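 Healthy adults aged 18-65 with BMI 18.5-29.0 kg/m2 and fasting glucose ≤5.5 mmol/L. Randomized crossover: single 0.2 U/kg s.c. dose per period, 12- to 16-day washout. Before dosing, variable i.v. human insulin brought blood glucose to the 81 mg/dL target. Glucose infusion was then adjusted automatically over a 12 h clamp, GIR logged every minute. Partial-AUC ratios with CIs came from Fieller's theorem.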

[4] = healthy subjects, single s.c. dose 0.2 U/kg, plasma, arithmetic mean (SD)
[5] = Ref‐InsAsp‐US vs. Ref‐InsAsp‐EU (N = 66), two-sided 90% CI, Fieller's theorem

Row | Substance | Headache, number of subjects (healthy subjects [1]) | Headache, percentage of subjects (healthy subjects [1]) [%] | Injection site erythema, number of subjects (healthy subjects [1]) | Injection site erythema, percentage of subjects (healthy subjects [1]) [%] | Nasopharyngitis, number of subjects (healthy subjects [1]) | Nasopharyngitis, percentage of subjects (healthy subjects [1]) [%] | Number of TEAE events (healthy subjects [1]) [events] | Subjects with at least one TEAE, percentage (healthy subjects [1]) [%] | Subjects with at least one treatment‐emergent adverse event (TEAE), number (healthy subjects [1]) [subjects] | t50%‐early (time to half‐maximum before Cmax) [2, 4] | t50%‐late (time to half‐maximum after Cmax) [2, 4] | tmax (time to maximum observed insulin aspart concentration) [2, 4] | λz (terminal elimination rate constant) [2, 4] | Hypoglycaemia, events (one subject each) (healthy subjects [1]) | AUC0‐6h LS‐mean ratio [2, 5] | AUC6‐12h LS‐mean ratio [2, 5] | AUCGIR,0‐4h LS‐mean ratio (healthy subjects [3]) | AUCGIR,0‐6h LS‐mean ratio (healthy subjects [3]) | AUCGIR,6h‐last LS‐mean ratio (healthy subjects [3])
1 | Insulin aspart [Ref‐InsAsp‐EU] | eight | 11.9 | one | 1.5 | two | 3.0 | 13 | 19.4 | 13 | 0.45 (0.12) h | 3.1 (0.84) h | 1.10 (0.53) h | 0.86 (0.28) /h |  |  |  |  |  | 
2 | Insulin aspart [Ref‐InsAsp‐US] | five | 7.2 | one | 1.4 | none |  | 12 | 15.9 | 11 |  | 3.13 (0.86) h | 1.11 (0.45) h | 0.82 (0.27) /h | one | 99.71 (97.90; 101.52) % | 107.18 (83.81; 137.45) % | 94.11 (90.37; 97.99) ^b % | 94.81 (91.46; 98.27) ^b % | 101.05 (95.75; 106.64) ^b %
3 | MYL‐1601D: rapid‐acting human insulin analogue, biosimilar insulin aspart 100 U/mL, produced by recombinant DNA technology utilizing Pichia pastoris (Mylan) | four | 5.7 | two | 2.9 | three | 4.3 | 18 | 15.7 |  |  |  |  |  | one |  |  |  |  | 
